Measured values published in ChEMBL document CHEMBL4689842, “EUbOPEN Chemogenomics Library wave 1” (2021).

Tested on: Fibroblast
Test: Multiplex assay against human fibroblast
Format: toxicity, cell-based
Outline: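 At seeding, live cells were stained with Hoechst33342, BioTracker Green Microtubule Cytoskeleton Dye, MitoTracker Red and Annexin V Alexa Fluor 680. After compound addition they were imaged on a CQ1 microscope at 37°C and 5% CO2, and CellPathfinder machine-learning gating sorted them into Hoechst high-intensity objects or normal cells, with normal cells further split into healthy, pyknosed or fragmented nuclei and pyknosed cells into mitotic or apoptotic. Tubulin, mitochondrial-mass and membrane-permeability phenotypes are given as per cents of cells with healthy nuclei.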

[1] = 12 h, 1 µM, compound concentration 1 uM, replicate 1
[2] = 12 h, 1 µM, compound concentration 1 uM, replicate 2
[3] = 12 h, 10 µM, compound concentration 10 uM, replicate 1
[4] = 12 h, 10 µM, compound concentration 10 uM, replicate 2
[5] = 24 h, 1 µM, compound concentration 1 uM, replicate 1
[6] = 24 h, 1 µM, compound concentration 1 uM, replicate 2
[7] = 24 h, 10 µM, compound concentration 10 uM, replicate 1
[8] = 24 h, 10 µM, compound concentration 10 uM, replicate 2
[9] = 48 h, 1 µM, compound concentration 1 uM, replicate 1
[10] = 48 h, 1 µM, compound concentration 1 uM, replicate 2
[11] = 48 h, 10 µM, compound concentration 10 uM, replicate 1
[12] = 48 h, 10 µM, compound concentration 10 uM, replicate 2

Cc1cc(C)c(S(=O)(=O)N(Cc2ccc(-c3cccc(S(C)(=O)=O)c3)cc2)Cc2ccc(C(F)(F)F)o2)c(C)c1
Population Apoptotic (%) [1]: 68%
Population Fragmented Nuclei (%) [1]: 20%
Population Healthy Nuclei (%) [1]: 45%
Population Hoechst High Intensity Objects (%) [1]: 8%
Population Membrane Permeable-Phenotype (%) [1]: 19%
Population Mitochondria Different-Phenotype (%) [1]: 8%
Population Mitotic Cells (%) [1]: 32%
Population Normal (%) [1]: 91%
Population Pyknosed Nuclei (%) [1]: 34%
Population Tubulin-Different-Phenotype (%) [1]: 55%
Total Cell Count [1]: 161
Population Apoptotic (%) [2]: 66%
Population Fragmented Nuclei (%) [2]: 15%
Population Healthy Nuclei (%) [2]: 80%
Population Hoechst High Intensity Objects (%) [2]: 6%
Population Membrane Permeable-Phenotype (%) [2]: 3%
Population Mitochondria Different-Phenotype (%) [2]: 21%
Population Mitotic Cells (%) [2]: 33%
Population Normal (%) [2]: 93%
Population Pyknosed Nuclei (%) [2]: 3%
Population Tubulin-Different-Phenotype (%) [2]: 27%
Total Cell Count [2]: 72
Population Apoptotic (%) [3]: 51%
Population Fragmented Nuclei (%) [3]: 40%
Population Healthy Nuclei (%) [3]: 27%
Population Hoechst High Intensity Objects (%) [3]: 45%
Population Membrane Permeable-Phenotype (%) [3]: 25%
Population Mitochondria Different-Phenotype (%) [3]: 7%
Population Mitotic Cells (%) [3]: 48%
Population Normal (%) [3]: 54%
Population Pyknosed Nuclei (%) [3]: 31%
Population Tubulin-Different-Phenotype (%) [3]: 74%
Total Cell Count [3]: 179
Population Apoptotic (%) [4]: 0%
Population Fragmented Nuclei (%) [4]: 14%
Population Healthy Nuclei (%) [4]: 77%
Population Hoechst High Intensity Objects (%) [4]: 22%
Population Membrane Permeable-Phenotype (%) [4]: 3%
Population Mitochondria Different-Phenotype (%) [4]: 3%
Population Mitotic Cells (%) [4]: 100%
Population Normal (%) [4]: 77%
Population Pyknosed Nuclei (%) [4]: 8%
Population Tubulin-Different-Phenotype (%) [4]: 11%
Total Cell Count [4]: 81
Population Apoptotic (%) [5]: 45%
Population Fragmented Nuclei (%) [5]: 21%
Population Healthy Nuclei (%) [5]: 64%
Population Hoechst High Intensity Objects (%) [5]: 9%
Population Membrane Permeable-Phenotype (%) [5]: 25%
Population Mitochondria Different-Phenotype (%) [5]: 6%
Population Mitotic Cells (%) [5]: 54%
Population Normal (%) [5]: 90%
Population Pyknosed Nuclei (%) [5]: 14%
Population Tubulin-Different-Phenotype (%) [5]: 58%
Total Cell Count [5]: 171
Population Apoptotic (%) [6]: 0%
Population Fragmented Nuclei (%) [6]: 14%
Population Healthy Nuclei (%) [6]: 80%
Population Hoechst High Intensity Objects (%) [6]: 1%
Population Membrane Permeable-Phenotype (%) [6]: 5%
Population Mitochondria Different-Phenotype (%) [6]: 18%
Population Mitotic Cells (%) [6]: 100%
Population Normal (%) [6]: 98%
Population Pyknosed Nuclei (%) [6]: 5%
Population Tubulin-Different-Phenotype (%) [6]: 32%
Total Cell Count [6]: 86
Population Apoptotic (%) [7]: 77%
Population Fragmented Nuclei (%) [7]: 34%
Population Healthy Nuclei (%) [7]: 46%
Population Hoechst High Intensity Objects (%) [7]: 42%
Population Membrane Permeable-Phenotype (%) [7]: 31%
Population Mitochondria Different-Phenotype (%) [7]: 18%
Population Mitotic Cells (%) [7]: 22%
Population Normal (%) [7]: 57%
Population Pyknosed Nuclei (%) [7]: 18%
Population Tubulin-Different-Phenotype (%) [7]: 72%
Total Cell Count [7]: 166
Population Apoptotic (%) [8]: 14%
Population Fragmented Nuclei (%) [8]: 15%
Population Healthy Nuclei (%) [8]: 71%
Population Hoechst High Intensity Objects (%) [8]: 10%
Population Membrane Permeable-Phenotype (%) [8]: 5%
Population Mitochondria Different-Phenotype (%) [8]: 10%
Population Mitotic Cells (%) [8]: 85%
Population Normal (%) [8]: 89%
Population Pyknosed Nuclei (%) [8]: 13%
Population Tubulin-Different-Phenotype (%) [8]: 15%
Total Cell Count [8]: 109
Population Apoptotic (%) [9]: 72%
Population Fragmented Nuclei (%) [9]: 30%
Population Healthy Nuclei (%) [9]: 58%
Population Hoechst High Intensity Objects (%) [9]: 8%
Population Membrane Permeable-Phenotype (%) [9]: 16%
Population Mitotic Cells (%) [9]: 27%
Population Normal (%) [9]: 91%
Population Pyknosed Nuclei (%) [9]: 11%
Population Tubulin-Different-Phenotype (%) [9]: 40%
Total Cell Count [9]: 178
Population Apoptotic (%) [10]: 66%
Population Fragmented Nuclei (%) [10]: 17%
Population Healthy Nuclei (%) [10]: 79%
Population Hoechst High Intensity Objects (%) [10]: 10%
Population Membrane Permeable-Phenotype (%) [10]: 18%
Population Mitochondria Different-Phenotype (%) [10]: 2%
Population Mitotic Cells (%) [10]: 33%
Population Normal (%) [10]: 89%
Population Pyknosed Nuclei (%) [10]: 2%
Population Tubulin-Different-Phenotype (%) [10]: 32%
Total Cell Count [10]: 114
Population Apoptotic (%) [11]: 100%
Population Fragmented Nuclei (%) [11]: 47%
Population Healthy Nuclei (%) [11]: 49%
Population Hoechst High Intensity Objects (%) [11]: 40%
Population Membrane Permeable-Phenotype (%) [11]: 45%
Population Mitochondria Different-Phenotype (%) [11]: 3%
Population Mitotic Cells (%) [11]: 0%
Population Normal (%) [11]: 59%
Population Pyknosed Nuclei (%) [11]: 2%
Population Tubulin-Different-Phenotype (%) [11]: 63%
Total Cell Count [11]: 192
Population Fragmented Nuclei (%) [12]: 21%
Population Healthy Nuclei (%) [12]: 77%
Population Hoechst High Intensity Objects (%) [12]: 12%
Population Membrane Permeable-Phenotype (%) [12]: 5%
Population Normal (%) [12]: 87%
Population Pyknosed Nuclei (%) [12]: 1%
Population Tubulin-Different-Phenotype (%) [12]: 22%
Total Cell Count [12]: 86
